CHOP inhibitor – blocks CHOP induction under ER stress. CHO-K1 CHOP-promoter luciferase, tunicamycin-induced, 15-18 h. inhibition, % at 10 µM. 220,000 tested, 3.8% active. AID 2732;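 active means compounds that reduced the stress-induced luciferase reporter signal by more than about 70% of percent inhibition, limit read from the data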
bCat nuc transl – alters nuclear translocation of beta-catenin in HeLa cells; 190,000 tested, 0.3% active; immunofluorescence imaging; nuclear translocation activity, % at 5 µM;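 active means nuclear translocation activity above 50% at 5 µM, with a well cell count of 50 or more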;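 further: per-cell ratio of nuclear to cytoplasmic median beta-catenin stain intensity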
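Test system: human HeLa cell line; Doses: 5 µM primary, 0.02–20 µM confirmation; Incubation: 24 h compound exposure, 37°C; Detection: beta-catenin immunofluorescence imaging with DAPI; Read-out: beta-catenin nuclear/cytoplasmic ratio, % activation.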
MT stabilizer – microtubule stabilization, imaging screen; 200,000 tested, 0.83% active; AID 2205; HeLa tubulin immunostaining HCS, 24 h; share of cells brighter than vehicle mean+2SD; % tubulin-high responders, % at 10 µM;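 active means plate Z-score above 3 for both tubulin-high and condensed-nucleus cell shares, with cell loss under 80%, at 10 µM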;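 further: anti alpha tubulin signal scored within the nucleus-defined area of each cell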
Lmaj promast – Leishmania major promastigote growth inhibition; Leishmania major promastigotes, resazurin fluorescence viability; inhibition, % at 10 µM; 200,000 tested, 9% active; AID 1063; in the data active means inhibition above about 50%;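 further: promastigotes grown with compound for 44 hours at 28 °C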
Autophagy HCS – autophagy modulation, high-content screen; MEF GFP-LC3 puncta imaging; test concentration mostly 10 µM; calls only at 10 µM (by protocol); 190,000 tested, 0.98% active; AID 463193;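 active means percentage of spot-positive cells more than 3 SD above its plate mean, without a fluorescence outlier flag or 80% toxicity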
Dynein cargo inh – blocks dynein driven cargo transport along microtubules; 220,000 tested, 0.47% active; 3617.4 mouse cells, GR-EGFP nuclear translocation imaging; test concentration mostly 20 µM; stimulated with dexamethasone, 1 µM; active compounds read low; z-score, hits read low;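 active means plate z-score of nuclear minus cytoplasmic receptor signal below a set negative limit, without overly bright fluorescence or cell loss, cut at about -3.5 in these data, passing the limit was not always enough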;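 further: z-score of nuclear minus cytoplasmic ring GR-EGFP intensity difference per well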
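Schedule: 48 h induction, then 1 h compound, then 30 min agonist, 37 °C. Buffer or medium: tetracycline-free induction medium containing charcoal-stripped FBS. Reagent: 1.0 µM final dexamethasone stimulus. Evaluation: nuclear versus cytoplasmic GR-EGFP signal, averaged per well. Signal: high-content fluorescence imaging after fixation.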
Numbers stand for hits; i = inactive; nt = no result given; + = active, no number. Only some compounds are listed: those with a hit (about 12% of all), similar ones and a draw of the others.

SMILES | CHOP inhibitor | bCat nuc transl | MT stabilizer | Lmaj promast | Autophagy HCS | Dynein cargo inh
COC(=O)c1c(NC(=O)c2nn(C)cc2Cl)sc2c1CCCC2 | 74 | i | i | i | i | i
Cc1nc2ccccc2c2oc(C(=O)Nc3ccc4c(c3)OCCO4)cc12 | i | nt | i | i | i | i
Cc1cccc(OCCCC(=O)NCC(=O)Nc2cccc(C)c2C)c1 | i | i | i | i | i | i
O=C(Nc1cccc([N+](=O)[O-])c1)Nc1cccc([N+](=O)[O-])c1 | 84 | i | i | i | i | i
COc1ccc(CCN(C(=S)Nc2ccccc2)C2CC(=O)N(c3ccccc3)C2=O)cc1 (centres undefined) | i | i | i | i | i | i
CC(NC(=O)c1ccc(Br)cc1)c1ccccc1 (centres undefined) | i | nt | i | i | i | i
COc1cc(-c2cc(C(=O)N3CCN(c4ccccn4)CC3)c3ccccc3n2)cc(OC)c1OC | i | nt | i | i | i | i
Cc1nnc(SCC(=O)N2CCCC2)n(N)c1=O | i | i | i | i | i | i
Cc1ccc2c(c1)C=CC(C#N)N2C(=O)c1ccccc1 (centres undefined) | i | 56 | 33 | i | i | i
Cc1c(/C=N/NC(=O)c2cccs2)c2ccccc2n1Cc1ccccc1Cl | i | i | nt | nt | nt | i
C=C(C)Cn1c(-c2ccc(OC)cc2)nc2ccccc21 | i | i | i | 55 | i | i
COc1ccc(Cl)cc1NC(=O)NC(C)C | i | i | i | 95 | i | i
COc1ccc(N(C)S(=O)(=O)c2cccc(C(=O)OC(C(=O)Nc3cc(C)cc(C)c3)c3ccccc3)c2)cc1 (centres undefined) | i | nt | i | 96 | i | i
COc1ccc(OCCSc2nnc(C)n2-c2ccccc2)cc1 | i | i | i | i | i | i
CC(=O)N1CCC(N(CCN2CCOCC2)C(=S)Nc2ccc(C)cc2C)CC1 | i | i | i | i | i | i
O=C(Nc1ncccc1O)c1c(O)c2ccccc2[nH]c1=O | i | i | nt | nt | nt | i
C[C@@H]1CC[C@H]2C(=O)N3[C@@H](CC[C@@H](C)[C@@H]3c3ccc(Br)cc3)C(=O)N2[C@H]1c1ccc(Br)cc1 | i | i | i | i | i | i
CCCCCCc1cc2cc(C(=O)Nc3ccc(OC)cc3)c(=O)oc2cc1O | i | i | i | i | + | i
CC(=O)Nc1cccc(C(=O)N/N=C/c2ccc(F)cc2)c1 | i | i | i | i | i | i
O=c1c2ccccc2n2c(-c3ccc(F)cc3)nnc2n1Cc1ccccc1 | i | i | i | 56 | i | i
COc1ccc(-c2cc(C(=O)Nc3nc4ccccc4s3)c3ccccc3n2)cc1OC | i | i | i | 98 | i | i
COc1ccc(/C=N/NC(=O)c2csc(-n3nc(C)cc3C(F)(F)F)n2)cc1 | 79.1 | 107.8 | 29.7 | i | i | i
COc1ccc(N=C2C(=O)N3c4c(cccc42)C(C)=CC3(C)C)cc1 | 79 | i | i | 97 | i | i
C/C(=N\NC(=O)C(C)Oc1ccc([N+](=O)[O-])cc1)c1ccccn1 (centres undefined) | i | i | i | 99.7 | i | i
CCN1C(=O)c2cccc3c(NC(=O)c4ccccc4)ccc1c23 | i | i | i | 91 | i | i
SMILES | CHOP inhibitor | bCat nuc transl | MT stabilizer | Lmaj promast | Autophagy HCS | Dynein cargo inh
Cc1cc(CNCc2cn(C)nc2-c2ccc(Oc3ccccc3)cc2)on1 | i | i | i | 59.6 | i | i
O=C(NCCO)C(=O)c1c(-c2ccccc2)cc2ccccn12 | i | i | i | i | i | i
COC(=O)c1cn(C(=O)c2ccccc2Cl)c2ccccc12 | i | i | 18 | i | i | i
O=C(O)CCCCCNC(=O)C(=O)C1C(=O)Nc2ccccc21 (centres undefined) | i | i | nt | nt | nt | i
O=c1cc(CN2CCN(C/C=C/c3ccccc3)CC2)c2cc(O)c(-c3ccccc3)cc2o1 | i | i | i | 80 | i | i
N#C/C(=C\c1cn(-c2ccccc2)nc1-c1ccccc1)S(=O)(=O)c1ccccc1 | i | nt | i | i | i | i
OCC1(CCCc2ccccc2)CCN(Cc2cc(F)ccc2F)CC1 | i | i | i | 82.8 | i | i
CC(C)n1c(SCC(=O)N2c3ccccc3Sc3ccccc32)nc2c1c(=O)n(C)c(=O)n2C | i | i | i | 60 | i | i
O=C(NCc1ccccc1Cl)c1cccc(C(F)(F)F)c1 | i | i | i | i | i | i
COc1ccc(-c2cn(-c3ccc(OC)cc3)c3[n+]2-c2ccccc2CC3)cc1 | i | i | i | 100.0 | i | i
CC(=O)N1CCc2cc(S(=O)(=O)NC(CC(C)C)C(=O)N3CCc4ccccc4C3)ccc21 (centres undefined) | i | i | i | 72.7 | i | i
Nc1c2c(nc3ccc(Br)cc13)N(C1CCCCC1)CC2 | i | i | i | 101 | i | i
OC(COc1ccc(OCc2ccccc2)cc1)CN1CCCCC1 (centres undefined) | i | nt | i | 96.2 | i | i
Oc1ccc(N2CCN(C(c3cccnc3)c3nnnn3Cc3ccccc3)CC2)cc1 (centres undefined) | i | nt | i | 64.8 | i | i
O=C1NC[C@H](c2ccccc2)N(CCc2cccc3ccccc23)C1=O | i | i | nt | nt | nt | i
COC(=O)c1c(NC(=O)CSc2ncnc3[nH]ncc23)sc2c1CCC2 | 76.6 | i | i | i | i | i
Cc1cccc(C(=O)Nc2ccc(O)c3c(=O)cc(-c4ccccc4Cl)oc23)c1 | i | nt | i | i | + | i
c1ccc(CCNc2ccccc2)cc1 | nt | i | nt | nt | nt | nt
O=S(=O)(c1ccccc1)N1CCN=C1SCc1ccc(Cl)cc1 | i | i | i | 100 | i | i
Cc1cccc(-n2c(SCC(=O)NCc3ccc4c(c3)OCO4)nc3ccccc3c2=O)c1 | i | i | i | 96.1 | i | i
CCOC(=O)C1=C(C)NC2=C(C(=O)c3ccccc32)C1c1cccnc1 (centres undefined) | i | i | i | 81.9 | i | i
COc1cc(OC)c(C2N(c3ccc(Cl)cc3)C(=O)C3CCCN32)cc1OC (centres undefined) | i | nt | i | i | i | i
COc1ccc(C(=O)COC(=O)c2cc(S(=O)(=O)NCc3ccccc3)ccc2O)cc1 | i | i | i | i | i | i
CCOC(=O)C1=C(C)NC(=O)NC1c1cccs1 (centres undefined) | i | i | i | i | i | i
O=C(NCc1ccc(F)cc1)C(=O)Nc1nc(C23CC4CC(CC(C4)C2)C3)cs1 | i | i | i | i | i | i
Cc1sc2ncnc(N/N=C/c3ccccc3O)c2c1C | i | i | i | 99.6 | i | i
O=[N+]([O-])c1ncn(C23CC4CC(CC(C4)C2)C3)n1 | i | i | nt | nt | nt | i
Cc1ncc(CO)c2c1OC(C)(C)OC2 | i | i | nt | nt | nt | nt
COc1ccc(CCNC(=O)c2ccc3nc(-c4ccco4)c(-c4ccco4)nc3c2)cc1OC | i | i | i | i | i | i

High-throughput results from PubChem BioAssay.
